In ChEMBL document CHEMBL1772955, “Synthesis, metabolic stability and antiviral evaluation of various alkoxyalkyl esters of cidofovir and 9-(S)-[3-hydroxy-2-(phosphonomethoxy)propyl]adenine” (Bioorg Med Chem, 2011):

How the values were obtained:
[1] = system: Liver; assay: Metabolic stability in human liver S9 fraction assessed as compound degradation at 10 uM after 90 mins by HPLC/MS/MS; assay type: ADME, subcellular; conditions: s9, 1.5 h
Summary of the method: (§1)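 Liver S9 fraction at 3 mg/mL protein in phosphate buffer, test article 1 μM or 10 μM final; 2 min equilibration at 37 °C, then reaction started with 1x NADPH regeneration system. Samples taken from time zero to 90 min into 1% ammonium hydroxide in N-propyl alcohol. Analysed by C8 HPLC with water/isopropyl alcohol (0.1% formic acid) gradient and ESI-MS. 7-Ethoxycoumarin run as positive control.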

[2] = system: Liver; assay: Metabolic stability in human liver S9 fraction assessed as compound degradation at 1 uM after 90 mins by HPLC/MS/MS; assay type: ADME, subcellular; conditions: s9, 1.5 h; summary of the method: as §1
[3] = system: BSC-1; assay: (§2) Cytotoxicity against african green monkey BSC1 cells after 2 to 4 hrs by MTS assay; assay type: cell-based; conditions: chlorocebus aethiops, bsc-1
Summary of the method: (§3)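 BSC-1 cells (5000 per reaction) mixed with serial compound dilutions in DMEM/2% Fetal Clone II, without virus. At the set time point, MTS reagent added for 2-4 h and OD490 read. Viability taken relative to untreated cells; CC50 from concentration versus % viability plot.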

[4] = system: HFF; assay: Cytotoxicity against human HFF cells assessed as reduction in cell viability after 7 days by neutral red uptake assay; assay type: cell-based; conditions: 168 h
Summary of the method: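 Uninfected HFF cells seeded at 2.5×10^4/well and grown 24 h to monolayer. Medium replaced by MEM/2% FBS containing graded compound concentrations; 7 d incubation. Cells stained with 0.01% neutral red, absorbance at 540 nm; CC50 interpolated as 50% viability loss.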

[5] = system: Ectromelia virus Moscow; assay: Antiviral activity against Ectromelia virus Moscow infected in african green monkey BSC1 cells after 4 to 5 days by plaque reduction assay; assay type: functional, organism-based; conditions: BSC-1
[6] = Metabolic stability in human liver S9 fraction assessed as compound remaining at 1 uM after 90 mins by HPLC/MS/MS; assay type: ADME, subcellular; conditions: read-out: Stability
Summary of the method: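 Liver S9 (human or monkey, 3 mg/mL protein, phosphate buffer) with test article at 1 or 10 μM final, pre-equilibrated about 2 min at 37 °C. Started with 1x NADPH regeneration system, sampled 0-90 min into 1% NH4OH in n-propanol. Held cold ≥48 h, centrifuged, C8 LC (water/isopropanol, 0.1% formic acid) with ESI-MS; 7-ethoxycoumarin as activity control.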

[7] = Selectivity index, ratio of CC50 for human HFF cells to EC50 for Vaccinia virus Copenhagen; assay type: toxicity, cell-based; conditions: read-out: Ratio CC50/EC50
[8] = Selectivity index, ratio of CC50 for human HFF cells to EC50 for Cowpox virus (Brighton Red); assay type: toxicity, cell-based; conditions: read-out: Ratio CC50/EC50
[9] = Selectivity index, ratio of CC50 for african green monkey BSC1 cells to EC50 for Ectromelia virus Moscow; assay type: toxicity, cell-based, BSC-1; conditions: read-out: Ratio CC50/EC50
[10] = Antiviral activity against Cowpox virus (Brighton Red) infected in human HFF cells after 3 days by plaque reduction assay; assay type: functional, cell-based; conditions: 72 h
[11] = system: Vaccinia virus; assay: Antiviral activity against Vaccinia virus Copenhagen infected in human HFF cells after 3 days by plaque reduction assay; assay type: functional, organism-based; conditions: Orthopoxvirus vaccinia, 72 h
[12] = as §2; assay type: cell-based, BSC-1; conditions: chlorocebus aethiops, BSC1 cells; summary of the method: as §3
[13] = system: Liver; assay type: ADME, subcellular, S9 fraction; conditions: rat, s9, 1.5 h, 1 µM
[14] = system: Liver; assay: Metabolic stability in human liver S9 fraction assessed as compound disappearance at 1 uM after 90 mins by HPLC/MS/MS; assay type: ADME, subcellular; conditions: s9, 1.5 h; summary of the method: as §1
[15] = system: Liver; assay type: ADME, subcellular, S9 fraction; conditions: rat, s9, 1.5 h, 10 µM
[16] = system: Liver; assay type: ADME, subcellular, Cavia porcellus, S9 fraction; conditions: guinea pig, s9, 1.5 h, 1 µM
[17] = system: Liver; assay: Metabolic stability in human liver S9 fraction assessed as compound disappearance at 10 uM after 90 mins by HPLC/MS/MS; assay type: ADME, subcellular; conditions: s9, 1.5 h; summary of the method: as §1
[18] = system: Liver; assay type: ADME, subcellular, Cavia porcellus, S9 fraction; conditions: guinea pig, s9, 1.5 h, 10 µM

SMILES | Stability [1] | Stability [2] | CC50 [3] [µM] | CC50 [4] [µM] | EC50 [5] [nM] | remaining at 1.5 h, 1 µM [6] [%] | selectivity ratio [7] | selectivity ratio [8] | selectivity ratio [9] | EC50 [10] [nM] | EC50 [11] [nM] | CC50 [12] [µM] | Stability [13] | Stability [14] | Stability [15] | Stability [16] | Stability [17] | Stability [18]
CC(C)CCCCCCCCCCCCCCOCCCOP(=O)(O)CO[C@H](CO)Cn1cnc2c(N)ncnc21 | Stable | Stable | 11.7 | 11.4 | 44 | 91.3 | 285 | 285 | 266 | 40 | 40 | – | – | – | – | – | – | –
CC(C)CCCCCCCCCCCCCCOCCCOP(=O)(O)CO[C@H](CO)Cn1ccc(N)nc1=O | – | – | 78 | 15 | 43 | – | 75 | 150 | 1810 | 100 | 200 | – | – | – | – | – | – | –
Nc1ccn(C[C@@H](CO)OCP(=O)(O)OCCCOCCCCCCCCCCCCCCC2CC2)c(=O)n1 | – | – | 74 | 56 | 740 | 88 | 187 | 112 | 100 | 500 | 300 | – | – | – | – | – | – | –
CCCCCCCCCCCCCCCCCCOC[C@@H](COP(=O)(O)CO[C@H](CO)Cn1ccc(N)nc1=O)OCc1ccccc1 | – | – | – | 47 | 30 | 92.3 | 118 | 157 | 1100 | 300 | 400 | 35 | – | – | – | – | – | –
CC(C)CCCCCCCCCCCCOCCCOP(=O)(O)CO[C@H](CO)Cn1ccc(N)nc1=O | – | – | 82 | 37 | 390 | – | 123 | 123 | 210 | 300 | 300 | – | – | – | – | – | – | –
CC(C)CCCCCCCCCCCOCCCOP(=O)(O)CO[C@H](CO)Cn1ccc(N)nc1=O | – | – | 82 | 44 | 350 | – | 44 | 55 | 234 | 800 | 1000 | – | – | – | – | – | – | –
C=CCCCCCCCCCCCCCCOCCOP(=O)(O)CO[C@H](CO)Cn1cnc2c(N)ncnc21 | Unstable | Unstable | 2.32 | 1.7 | 320 | – | 85 | 85 | 7.2 | 20 | 20 | – | – | – | – | – | – | –
CCCCCCCCCCCCCCCCOCCOP(=O)(O)CO[C@H](CO)Cn1cnc2c(N)ncnc21 | – | – | 40.5 | 14 | 140 | – | 156 | 156 | 289 | 90 | 90 | – | – | – | – | – | – | –
CC(C)CCCCCCCCCCCCCCOCCOP(=O)(O)CO[C@H](CO)Cn1cnc2c(N)ncnc21 | – | – | 59.6 | 2.5 | 10 | – | 250 | 250 | 5960 | 10 | 10 | – | – | – | – | – | – | –
CCCCCCCCCCCCCCCCOCCCOP(=O)(O)CO[C@H](CO)Cn1cnc2c(N)ncnc21 | Stable | Stable | 84.7 | 2.8 | 66 | – | 280 | 140 | 1280 | 20 | – | – | – | – | – | – | – | –
CCCCCCCCCCCCCCCCOCCCOP(=O)(O)CO[C@H](CO)Cn1ccc(N)nc1=O [BRINCIDOFOVIR] | – | – | 25.3 | 25 | 125 | 83.3 | 313 | 125 | 202 | 200 | – | – | Stable | Stable | Stable | Stable | Stable | Stable
